# Activity calls are given as the source filed them. No cut-off for these calls is given here.
# Columns and labels:
# [1] = Cytotoxicity against pig LLC-PK11 cells after 48 hrs by neutral red; assay type: cell-based; conditions: Sus scrofa, LLC-PK11, 48 h
# [2] = test system: Vero; experiment: Cytotoxicity against african green monkey Vero cells after 48 hrs by neutral red; assay type: cell-based; conditions: Chlorocebus sabaeus
# [3] = test system: Pichia kudriavzevii; experiment: Antifungal activity against Candida krusei ATCC 6258 after 48 hrs by spectrophotometry; assay type: functional; conditions: ATCC 6258, 48 h
# Summary of the method: (§1)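 MIC is the lowest concentration with no detectable growth. MFC: 5 μL from each clear well moved to agar at 35°C, 48 h for Candida spp. and A. fumigatus, 72 h for C. neoformans; lowest concentration that kills. Values are means of three independent experiments (two for one analog).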
# [4] = test system: Candida albicans; experiment: Antifungal activity against Candida albicans ATCC 90028 at 20 ug/ml after 48 hrs by spectrophotometry; assay type: functional, organism-based
# [5] = test system: Aspergillus fumigatus; experiment: Antifungal activity against Aspergillus fumigatus ATCC 90906 after 48 hrs; assay type: functional; conditions: ATCC 90906, 48 h; summary of the method: as §1
# [6] = test system: Nakaseomyces glabratus; experiment: Antifungal activity against Candida glabrata ATCC 90030 after 48 hrs by spectrophotometry; assay type: functional; conditions: ATCC 90030, 48 h; summary of the method: as §1
# [7] = test system: HepG2; experiment: Cytotoxicity against human HepG2 cells after 48 hrs by neutral red; assay type: cell-based; conditions: HepG2, 48 h
# [8] = test system: Aspergillus fumigatus; experiment: Antifungal activity against Aspergillus fumigatus ATCC 90906 after 48 hrs by spectrophotometry; assay type: functional; conditions: ATCC 90906, 48 h; summary of the method: as §1
# [9] = test system: Pichia kudriavzevii; experiment: Antifungal activity against Candida krusei ATCC 6258 after 48 hrs; assay type: functional; conditions: ATCC 6258, 48 h; summary of the method: as §1
# [10] = test system: Cryptococcus neoformans; experiment: Antifungal activity against Cryptococcus neoformans ATCC 90113 at 20 ug/ml after 72 hrs by spectrophotometry; assay type: functional, organism-based
# [11] = test system: Candida albicans; experiment: Antifungal activity against Candida albicans ATCC 90028 at 20 ug/ml after 48 hrs; assay type: functional, organism-based
# [12] = test system: Cryptococcus neoformans; experiment: Antifungal activity against Cryptococcus neoformans ATCC 90113 at 20 ug/ml after 72 hrs; assay type: functional, organism-based
# [13] = test system: Nakaseomyces glabratus; experiment: Antifungal activity against Candida glabrata ATCC 90030 after 48 hrs; assay type: functional; conditions: ATCC 90030, 48 h; summary of the method: as §1
# [14] = test system: Pichia kudriavzevii; experiment: Antifungal activity against Candida krusei ATCC 6258 at 20 ug/ml after 48 hrs; assay type: functional, organism-based
# [15] = test system: Pichia kudriavzevii; experiment: Antifungal activity against Candida krusei ATCC 6258 at 20 ug/ml after 48 hrs by spectrophotometry; assay type: functional, organism-based
# [16] = test system: Cryptococcus neoformans; experiment: Antifungal activity against Cryptococcus neoformans ATCC 90113 after 72 hrs; assay type: functional; conditions: ATCC 90113, 72 h; summary of the method: as §1
# [17] = test system: Candida albicans; experiment: Antifungal activity against Candida albicans ATCC 90028 after 48 hrs by spectrophotometry; assay type: functional; conditions: ATCC 90028, 48 h; summary of the method: as §1
# [18] = test system: Candida albicans; experiment: Antifungal activity against Candida albicans SC5314 infected in CD-1 mouse assessed as host survival at 1 mg/kg, ip administered 4, 24, 48, 72, and 96 hrs post inoculation measured up to […] relative to control; assay type: functional, organism-based; parameters: dose 1 mg/kg
# [19] = test system: Candida albicans; experiment: Antifungal activity against Candida albicans SC5314 infected in CD-1 mouse assessed as host survival at 25 mg/kg, po administered 4, 24, 48, 72, and 96 hrs post inoculation measured up to 12 days relative to control; assay type: functional, organism-based; parameters: dose 25 mg/kg
# Summary of the method: (§2)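 Male CD1 mice, 6-7 weeks old, five per group, infected by tail-vein injection of 1 × 10^6 C. albicans SC5314 cells. Dosed intraperitoneally or orally at 4, 24, 48, 72 and 96 h post inoculation; PBS-treated controls. Survival followed for 12 days and compared by Log-rank test.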
# [20] = test system: Candida albicans; experiment: Antifungal activity against Candida albicans SC5314 infected in CD-1 mouse assessed as host survival at 5 mg/kg, po administered 4, 24, 48, 72, and 96 hrs post inoculation measured up to 12 days relative to control; assay type: functional, organism-based; parameters: dose 5 mg/kg; summary of the method: as §2
# [21] = test system: Candida albicans; experiment: Antifungal activity against Candida albicans SC5314 infected in CD-1 mouse assessed as host survival at 5 mg/kg, ip administered 4, 24, 48, 72, and 96 hrs post inoculation measured up to 8 days relative to control; assay type: functional, organism-based; parameters: dose 5 mg/kg
# [22] = test system: Candida albicans; experiment: Antifungal activity against Candida albicans ATCC 90028 after 48 hrs; assay type: functional; conditions: ATCC 90028, 48 h; summary of the method: as §1
# [23] = test system: Cryptococcus neoformans; experiment: Antifungal activity against Cryptococcus neoformans ATCC 90113 after 72 hrs by spectrophotometry; assay type: functional; conditions: ATCC 90113, 72 h; summary of the method: as §1
# [24] = test system: Aspergillus fumigatus; experiment: Antifungal activity against Aspergillus fumigatus ATCC 90906 at 20 ug/ml after 48 hrs by spectrophotometry; assay type: functional, organism-based
# [25] = test system: Aspergillus fumigatus; experiment: Antifungal activity against Aspergillus fumigatus ATCC 90906 at 20 ug/ml after 48 hrs; assay type: functional, organism-based
# [26] = test system: Leishmania donovani; experiment: Antileishmanial activity against Leishmania donovani in ip dosed mouse model of leishamniasis; assay type: functional
MIC [3],MIC [6],MIC [8],MIC [17],MIC [23],Structure (SMILES),IC50 [1],IC50 [2],Activity [4],MFC [5],IC50 [7],MFC [9],Activity [10],Activity [11],Activity [12],MFC [13],Activity [14],Activity [15],MFC [16],MFC [22],also measured
3.3 µg/mL,2.5 µg/mL,2.5 µg/mL,–,–,CCCCCCCCCCCCCCCCOP(=O)([O-])OCC[N+](C)(C)C/C=C/c1ccccc1,2.1 µg/mL,> 25 µg/mL,inactive,5 µg/mL,19.6 µg/mL,3.3 µg/mL,inactive,inactive,inactive,3.3 µg/mL,–,–,–,–,–
–,10.8 µg/mL,20 µg/mL,–,–,CCCCCCCCCCCCCCCCOP(=O)([O-])OCC[N+](C)(C)Cc1ccc(Br)cc1,5.5 µg/mL,> 25 µg/mL,inactive,20 µg/mL,21.3 µg/mL,–,inactive,inactive,inactive,10.8 µg/mL,inactive,inactive,–,–,–
2.5 µg/mL,2.5 µg/mL,2.5 µg/mL,2.5 µg/mL,2.5 µg/mL,CCCCCCCCCCCCCCCCOP(=O)([O-])OCC[N+](C)(C)Cc1ccc([N+](=O)[O-])cc1,1.6 µg/mL,> 25 µg/mL,–,7.5 µg/mL,11.5 µg/mL,3.3 µg/mL,–,–,–,2.5 µg/mL,–,–,2.5 µg/mL,2.5 µg/mL,–
10 µg/mL,8.3 µg/mL,10 µg/mL,6.7 µg/mL,3.3 µg/mL,CCCCCCCCCCCCCCOP(=O)([O-])OCC[N+](C)(C)Cc1ccccc1,10.8 µg/mL,> 25 µg/mL,–,–,> 25 µg/mL,10 µg/mL,–,–,–,8.3 µg/mL,–,–,3.3 µg/mL,8.3 µg/mL,–
2 µg/mL,2.5 µg/mL,2.5 µg/mL,4.2 µg/mL,4.2 µg/mL,CCCCCCCCCCCCCCCCOP(=O)([O-])OCC[N+](C)(C)Cc1ccc(OC)cc1,1.9 µg/mL,> 25 µg/mL,–,7.5 µg/mL,12.9 µg/mL,3.3 µg/mL,–,–,–,3.3 µg/mL,–,–,4.2 µg/mL,4.2 µg/mL,–
–,16.6 µg/mL,–,–,–,C=CC[N+](C)(C)CCOP(=O)([O-])OCCCCCCCCCCCCCCCC,4.1 µg/mL,> 25 µg/mL,inactive,–,13.2 µg/mL,–,inactive,inactive,inactive,16.6 µg/mL,inactive,inactive,–,–,Activity [24]: inactive; Activity [25]: inactive

# More lines, now with the values behind:
Structure (SMILES),MIC [3],MIC [6],MIC [8],MIC [17],MIC [23],IC50 [1],IC50 [2],Activity [4],MFC [5],IC50 [7],MFC [9],Activity [10],Activity [11],Activity [12],MFC [13],Activity [14],Activity [15],MFC [16],MFC [22],also measured
CCCCCCCCCCCCCCCCOP(=O)([O-])OCC[N+](C)(C)Cc1ccccc1,5 µg/mL,3.3 µg/mL,2.5 µg/mL,2.5 µg/mL,3.3 µg/mL,4.8 µg/mL,> 25 µg/mL,–,2.5 µg/mL,> 25 µg/mL,15 µg/mL,–,–,–,3.3 µg/mL,–,–,3.3 µg/mL,2.5 µg/mL,Activity [18]: inactive; Activity [19]: inactive; Activity [20]: inactive; Activity [21]: inactive
CCCCCCCCCCCCCCCCOP(=O)([O-])OCC[N+](C)(C)Cc1ccc(Cl)cc1,–,11.2 µg/mL,12.5 µg/mL,–,–,3.2 µg/mL,> 25 µg/mL,inactive,12.5 µg/mL,21 µg/mL,–,inactive,inactive,inactive,11.2 µg/mL,inactive,inactive,–,–,–
C[C@@H]1[C@H](O)[C@@H](C)/C=C/C=C/C=C/C=C/C=C/C=C/C=C/[C@H](O[C@@H]2O[C@H](C)[C@@H](O)[C@H](N)[C@@H]2O)C[C@@H]2O[C@](O)(C[C@@H](O)C[C@@H](O)[C@H](O)CC[C@@H](O)C[C@@H](O)CC(=O)O[C@H]1C)C[C@H](O)[C@H]2C(=O)O [AMPHOTERICIN B],1.7 µg/mL,1.3 µg/mL,2.5 µg/mL,0.9 µg/mL,–,–,–,–,5 µg/mL,–,1.7 µg/mL,–,–,–,1.5 µg/mL,–,–,–,1 µg/mL,–
CCCCCCCCCCCCCCCCOP(=O)([O-])OCC[N+](C)(C)C [MILTEFOSINE],2.5 µg/mL,3.3 µg/mL,2.9 µg/mL,2.5 µg/mL,2.1 µg/mL,2.7 µg/mL,> 25 µg/mL,–,9.2 µg/mL,> 25 µg/mL,3.3 µg/mL,–,–,–,4.2 µg/mL,–,–,2.1 µg/mL,2.5 µg/mL,Activity [21]: inactive; ED50 [26]: 7.72 mg/kg
CCCCCCCCCCCCCCCCCCOP(=O)([O-])OCC[N+](C)(C)Cc1ccccc1,–,4.2 µg/mL,–,–,–,4.7 µg/mL,> 25 µg/mL,inactive,–,13 µg/mL,–,inactive,inactive,inactive,4.2 µg/mL,inactive,inactive,–,–,Activity [24]: inactive; Activity [25]: inactive
COc1cccc2c1C(=O)c1c(O)c3c(c(O)c1C2=O)C[C@@](O)(C(=O)CO)C[C@@H]3O[C@H]1C[C@H](N)[C@H](O)[C@H](C)O1 [DOXORUBICIN],–,–,–,–,–,0.7 µg/mL,> 5 µg/mL,–,–,0.9 µg/mL,–,–,–,–,–,–,–,–,–,–
